Test results from ChEMBL document CHEMBL1149495, “Newly discovered orally active pure antiestrogens” (Bioorg Med Chem Lett, 2006).

Experiments:
[1] = target: T1, Estrogen receptor (Homo sapiens) (UniProt P03372); experiment: Displacement of [3H]estradiol from recombinant ERalpha relative to estradiol
T1 sequence (whole entry): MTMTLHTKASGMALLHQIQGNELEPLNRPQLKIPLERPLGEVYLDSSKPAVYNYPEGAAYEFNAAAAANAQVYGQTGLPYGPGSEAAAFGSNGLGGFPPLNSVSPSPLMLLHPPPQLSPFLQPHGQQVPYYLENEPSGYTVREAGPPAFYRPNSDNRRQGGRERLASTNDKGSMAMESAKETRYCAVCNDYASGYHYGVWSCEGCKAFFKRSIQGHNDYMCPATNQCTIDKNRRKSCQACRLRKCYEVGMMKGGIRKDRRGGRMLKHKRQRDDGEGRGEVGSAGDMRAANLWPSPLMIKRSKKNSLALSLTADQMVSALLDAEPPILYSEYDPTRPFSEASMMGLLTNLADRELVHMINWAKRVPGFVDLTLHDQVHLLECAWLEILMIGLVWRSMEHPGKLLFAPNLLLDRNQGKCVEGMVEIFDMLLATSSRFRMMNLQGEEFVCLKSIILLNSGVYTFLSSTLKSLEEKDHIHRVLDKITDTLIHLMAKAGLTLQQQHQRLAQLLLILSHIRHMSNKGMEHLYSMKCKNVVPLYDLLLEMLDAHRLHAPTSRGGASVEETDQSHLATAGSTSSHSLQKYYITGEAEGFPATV
Summary of the method: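 Competitive radiometric binding assay using human recombinant ERα, with [3H]estradiol displaced by the test compound. Result is expressed as relative binding affinity (%), with estradiol set to 100.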

Mus musculus [2] = experiment: Antagonist effect on estrogen activity assessed as inhibition of estrogen-stimulated uterine weight gain in ovariectomized mouse at 1 mg/kg, po; assay type: functional
Summary of the method: (§1)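 Ovariectomized mice given 0.1 lg 17b-estradiol benzoate sc in peanut oil plus oral test compound in 5% gum arabic-water suspension, once daily for three consecutive days. Uteri weighed about 24 h after last dose. % inhibition = 100·(1−(T−C)/(E−C)), using uterine weight gain per body weight. C is vehicle. Mean ± SEM.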

Mus musculus [3] = experiment: Antagonist effect on estrogen activity assessed as inhibition of estrogen-stimulated uterine weight gain in ovariectomized mouse at 3 mg/kg, po; assay type: functional; summary of the method: as §1
Mus musculus [4] = experiment: Antagonist effect on estrogen activity assessed as inhibition of estrogen-stimulated uterine weight gain in ovariectomized mouse at 10 mg/kg, po; assay type: functional; summary of the method: as §1
Rattus norvegicus [5] = experiment: (§2) AUC in Sprague-Dawley rat at 10 mg/kg, iv; assay type: ADME, organism-based, Plasma; design: dose 10 mg/kg, route intravenous; settings: in vivo
Summary of the method: (§3)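 Sprague–Dawley rats dosed as a solution in water/PEG200/EtOH (3:6:1), intravenously at 10 mg/kg or orally at 20 mg/kg. Plasma AUC of intact compound; total clearance also derived from iv data and bioavailability from po/iv AUC.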

Rattus norvegicus [6] = experiment: (§4) AUC in Sprague-Dawley rat at 20 mg/kg, po; assay type: ADME, organism-based, Plasma; design: dose 20 mg/kg, route oral; settings: in vivo; summary of the method: as §3
Mus musculus [7] = experiment: Agonist effect on estrogen activity assessed as stimulation of uterine weight gain in ovariectomized mouse at 17 mg/kg, sc relative to control; assay type: functional; settings: route subcutaneous
Summary of the method: (§5)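 Ovariectomized mice dosed sc once daily for three consecutive days with test compound in 10% EtOH-peanut oil. Uteri weighed about 24 h after last dose. Uterine weight gain per body weight expressed as % = 100·(T−C)/(E−C), E being the 17b-estradiol benzoate response and C vehicle. Mean ± SEM. Difference from vehicle tested by Student's t test (P < 0.05).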

[8] = as §2; assay type: ADME, organism-based, Plasma; design: dose 10 mg/kg, route intravenous; settings: Sprague-Dawley, plasma; summary of the method: as §3
[9] = Total clearance in Sprague-Dawley rat at 10 mg/kg, iv; assay type: ADME, organism-based; design: dose 10 mg/kg, route intravenous; settings: in vivo
Summary of the method: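 Sprague–Dawley rats were given a single iv dose as a solution in water/PEG200/EtOH (3:6:1). Total clearance was derived alongside plasma AUC.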

[10] = as §4; assay type: ADME, organism-based, Plasma; design: dose 20 mg/kg, route oral; settings: Sprague-Dawley, plasma; summary of the method: as §3
[11] = Bioavailability in Sprague-Dawley rat; assay type: ADME, organism-based; settings: in vivo
Summary of the method: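 Sprague–Dawley rats were given the compound as a solution in water/PEG200/EtOH (3:6:1), 10 mg/kg iv and 20 mg/kg po. Plasma AUC was determined for each route.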

[12] = AUC in cynomolgus monkey at 3 mg/kg, iv; assay type: ADME, organism-based, Macaca fascicularis; design: dose 3 mg/kg, route intravenous; settings: plasma
Summary of the method: (§6)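 Cynomolgus monkeys given 3 mg/kg intravenously or orally as a solution in water/PEG200/EtOH (4:8:3). Plasma AUC of intact compound; after oral dosing the 17-position metabolite was also quantified, and bioavailability was calculated from po versus iv AUC.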

[13] = AUC in CD1 mouse at 30 mg/kg, po; assay type: ADME, organism-based; design: dose 30 mg/kg, route oral; settings: plasma
Summary of the method: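 CD-1 mice dosed orally at 30 mg/kg as a suspension in 5% gum arabic. Plasma AUC measured for intact compound and separately for its 17-position metabolite (17-keto/17-hydroxy interconversion product).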

[14] = AUC in CD1 mouse at 10 mg/kg, iv; assay type: ADME, organism-based; design: dose 10 mg/kg, route intravenous; settings: plasma
Summary of the method: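 CD-1 mice dosed intravenously at 10 mg/kg as a solution in water/PEG200/EtOH (3:6:1). Plasma AUC of intact compound.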

[15] = Bioavailability in CD1 mouse; assay type: ADME, organism-based; settings: in vivo
Summary of the method: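 CD-1 mice were dosed orally at 30 mg/kg as a suspension in 5% gum arabic, and intravenously at 10 mg/kg as a solution in water/PEG200/EtOH (3:6:1). Plasma AUC of the intact compound was measured for each route. The 17-keto or 17-hydroxy metabolite was also monitored.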

[16] = AUC in cynomolgus monkey at 3 mg/kg, po; assay type: ADME, organism-based, Macaca fascicularis; design: dose 3 mg/kg, route oral; settings: plasma; summary of the method: as §6
[17] = Bioavailability in cynomolgus monkey; assay type: ADME, organism-based, Macaca fascicularis; settings: in vivo
Summary of the method: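 Cynomolgus monkeys received 3 mg/kg by both the oral and intravenous routes, as a solution in water/PEG200/EtOH (4:8:3). Plasma AUC of the intact compound and of the interconverting 17-keto/17-hydroxy metabolite was measured.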

Mus musculus [18] = experiment: Agonist effect on estrogen activity assessed as stimulation of uterine weight gain in ovariectomized mouse at 50 mg/kg, sc relative to control; assay type: functional; settings: route subcutaneous; summary of the method: as §5

| SMILES | RBA [1] | inhibition in vivo at 1 mg/kg (Mus musculus [2]) | inhibition in vivo at 3 mg/kg (Mus musculus [3]) | inhibition in vivo at 10 mg/kg (Mus musculus [4]) | AUC (Rattus norvegicus [5]) | AUC (Rattus norvegicus [6]) | Activity (Mus musculus [7]) | AUC [8] | clearance [9] | AUC [10] | bioavailability [11] | AUC [12] | AUC [13] | AUC [14] | bioavailability [15] | AUC [16] | bioavailability [17] | Activity (Mus musculus [18]) |
| --- | --- | --- | --- | --- | --- | --- | --- | --- | --- | --- | --- | --- | --- | --- | --- | --- | --- | --- |
| C[C@]12CC[C@@H]3c4ccc(O)cc4C[C@@H](CCCCCCCCC(CCCC(F)(F)C(F)(F)F)C(=O)O)[C@H]3[C@@H]1CC[C@@H]2O (stereo partly specified) | 0.8% | 37% | 67% | 87% |  |  |  |  |  |  |  |  |  |  |  |  |  |  |
| C[C@]1(c2ccc(O)cc2)CSc2cc(O)ccc2[C@H]1CCCCCCCCC(CCCC(F)(F)C(F)(F)F)C(=O)O (stereo partly specified) |  | 11% | 41% | 77% | 228 µg·h/mL | 209 µg·h/mL |  |  |  |  |  |  |  |  |  |  |  |  |
| C[C@]12CC[C@@H]3c4ccc(O)cc4C[C@@H](CCCCCCCCCC(CCC(F)(F)C(F)(F)C(F)(F)C(F)(F)F)C(=O)O)[C@H]3[C@@H]1CC[C@@H]2O (stereo partly specified) | 0.7% | 27% | 49% | 92% |  |  |  |  |  |  |  |  |  |  |  |  |  |  |
| C[C@]12CC[C@@H]3c4ccc(O)cc4C[C@@H](CCCCCCCC[C@@H](CCCC(F)(F)C(F)(F)C(F)(F)C(F)(F)F)C(=O)O)[C@H]3[C@@H]1CC[C@@H]2O | 1.1% | 59% | 93% | 99% |  |  | 4% | 146 µg·h/mL | 1.23 mL/min/kg | 98 µg·h/mL | 33% | 88 µg·h/mL | 274 µg·h/mL | 244 µg·h/mL | 37% | 0.42 µg·h/mL | 0.48% |  |
| C[C@]12CC[C@@H]3c4ccc(O)cc4C[C@@H](CCCCCCCCCC(CCCC(F)(F)C(F)(F)F)C(=O)O)[C@H]3[C@@H]1CC[C@@H]2O (stereo partly specified) | 1.4% | 22% | 30% | 80% |  |  |  |  |  |  |  |  |  |  |  |  |  |  |
| C[C@]12CC[C@@H]3c4ccc(O)cc4C[C@@H](CCCCCCCCC(CCC(F)(F)C(F)(F)C(F)(F)C(F)(F)F)C(=O)O)[C@H]3[C@@H]1CC[C@@H]2O (stereo partly specified) | 0.6% | 55% | 80% | 98% |  |  |  |  |  |  |  |  |  |  |  |  |  |  |
| C[C@]12CC[C@@H]3c4ccc(O)cc4C[C@@H](CCCCCCCCC[S+]([O-])CCCC(F)(F)C(F)(F)F)[C@H]3[C@@H]1CC[C@@H]2O (stereo partly specified) [FULVESTRANT] |  | 11% | 29% | 54% | 5.3 µg·h/mL | 1.7 µg·h/mL |  |  |  |  |  |  |  |  |  |  |  |  |
| C[C@]12CC[C@@H]3c4ccc(O)cc4C[C@@H](CCCCCCCC[C@H](CCCC(F)(F)C(F)(F)C(F)(F)C(F)(F)F)C(=O)O)[C@H]3[C@@H]1CC[C@@H]2O | 1% | 58% | 88% | 103% |  |  | 3% | 254 µg·h/mL | 0.65 mL/min/kg | 190 µg·h/mL | 37% |  | 470 µg·h/mL | 447 µg·h/mL | 35% | 0.3 µg·h/mL |  |  |
| C[C@]12CC[C@@H]3c4ccc(O)cc4C[C@@H](CCCCCCCC[C@@H](CCCC(F)(F)C(F)(F)C(F)(F)C(F)(F)F)C(=O)O)[C@H]3[C@@H]1CCC2=O | 1% | 54% | 85% | 96% |  |  |  | 50 µg·h/mL |  | 32 µg·h/mL | 32% | 77 µg·h/mL | 468 µg·h/mL | 389 µg·h/mL | 40% | 2.42 µg·h/mL | 3.1% | 1% |
| C[C@]12CC[C@@H]3c4ccc(O)cc4C[C@@H](CCCCCCCCC(CCCC(F)(F)C(F)(F)C(F)(F)C(F)(F)F)C(=O)O)[C@H]3[C@@H]1CC[C@@H]2O (stereo partly specified) | 1.4% | 64% | 87% | 96% |  |  | 4% | 207 µg·h/mL | 0.817 mL/min/kg | 144 µg·h/mL | 35% |  |  |  |  |  |  |  |
| C[C@]12CC[C@@H]3c4ccc(O)cc4C[C@@H](CCCCCCCCCC(CCCC(F)(F)C(F)(F)C(F)(F)C(F)(F)F)C(=O)O)[C@H]3[C@@H]1CC[C@@H]2O (stereo partly specified) | 0.7% | 27% | 42% | 85% |  |  |  |  |  |  |  |  |  |  |  |  |  |  |
